Results reported in ChEMBL document CHEMBL1125869, “Calcium-independent phosphodiesterase inhibitors as putative antidepressants: [3-(bicycloalkyloxy)-4-methoxyphenyl]-2-imidazolidinones” (J Med Chem, 1991).

How the values were obtained:
[1] = species on record: Mus musculus; experiment: Minimum effective peroral dose (MED) in mouse forced-swim test; format: functional; details: po, read-out: MED
Procedure, shortened: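 Mice dosed orally, with compound in vehicle at 1 mL/100 g. One hour later they were placed in water at 25 °C. After 2 min habituation, immobility was rated ten times at 30-s intervals and expressed as percent of control. At least four half-log-spaced doses were given, with nine mice per dose. MED was the lowest dose giving a statistically significant decrease in immobility.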

[2] = biological target: T1, Phosphodiesterase 4 (Rattus norvegicus, UniProt P14270+P14646+P14644+P54748); experiment: Inhibition of calcium-independent Phosphodiesterase 4; format: protein assay
Procedure, shortened: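 Enzyme taken from the 105000g supernatant of female Sprague-Dawley rat cerebral cortex and separated from the calcium-dependent form on Sephadex G-200. Substrate was 1.0 μM [3H]cAMP in Tris-HCl pH 7.5/MgCl2, run in triplicate for 8 min at 37 °C and stopped by heat. [3H]5'-AMP was separated on boronate affinity gel and counted. IC50 came from semilog plots over three log concentrations in triplicate.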

[3] = biological target: T1, Phosphodiesterase 4; experiment: Inhibition of [3H]- rolipram binding to rat cerebral cortex membranes; format: cell membranes, Membrane
Procedure, shortened: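 Cerebral cortex membranes homogenized in ice-cold 50 mM Tris-HCl pH 8.0 with 1.2 mM MgCl2, spun at 30000g for 20 min at 4 °C, washed once and resuspended at 0.5 mg protein/mL. (±)-[3H]rolipram at 2 nM final, 30 min at 25 °C, triplicates per concentration. Nonspecific binding defined with Ro 20-1724 (10 μM). Filtration, then scintillation counting. IC50 taken from semilog plots over several log concentrations.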

[4] = tested on: Mus musculus; experiment: Reversal of reserpine-induced hypothermia in mice by intraperitoneal dose; format: functional; details: ip, read-out: MED
Procedure, shortened: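 Individually housed mice at 20 °C received reserpine 2 mg/kg sc 18 h before test. Rectal temperature was measured before and 1 h after dosing with test drug in 5% DMSO/5% Emulphor 620/90% saline. At least four half-log-spaced doses were given, with nine mice per dose. MED was the dose giving a statistically significant temperature increase.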

Row | SMILES | IC50 [2] [µM] | IC50 [3] [nM] | minimal effective dose [1] [mg/kg] | minimal effective dose [4] [µg/kg]
1 | COc1ccc(C2CNC(=O)N2C)cc1OC1CC2C3CCC(C3)C2C1 (stereo not given) | 1.4 | > 100 | > 32 | 3200
2 | COc1ccc(C2CNC(=O)N2C)cc1OC1CC2CCC(C2)C1 (stereo not given) | 2.4 | > 100 | > 32 | > 3200
3 | COc1ccc(C2CNC(=O)N2C)cc1O[C@H]1CC2CC1C1CCCC21 (stereo not given in full) |  |  | 32 | 320
4 | COc1ccc(C2CNC(=O)N2C)cc1O[C@H]1CC2CCC1C2 (stereo not given in full) |  |  | > 32 | 1000
5 | COc1ccc(C2CNC(=O)N2C)cc1O[C@@H]1CC2CCC1C2 (stereo not given in full) | 0.22 | 2.6 | 1 | 0.03
6 | COc1ccc(C2CNC(=O)N2C)cc1O[C@@H]1CC2CC1C1CCCC21 (stereo not given in full) | 0.49 | 10 | 10 | 320
7 | COc1ccc(C2CNC(=O)C2)cc1OC1CCCC1 (stereo not given) [ROLIPRAM] |  |  | 1.8 | 0.1

Now from value to compound, other results behind:

Row | IC50 [2] [µM] | IC50 [3] [nM] | SMILES | minimal effective dose [1] [mg/kg] | minimal effective dose [4] [µg/kg]
8 | 3.1 | 100 | COc1ccc(C2CNC(=O)N2C)cc1OC1CC2C3CCC(C3)C12 (stereo not given) | > 32 | 
9 | 2.5 | 81 | COc1ccc(C2CNC(=O)N2C)cc1OC1CC2CCC1CC2 (stereo not given) |  | > 3200
10 | 0.29 | 21 | COc1ccc(C2CNC(=O)N2C)cc1O[C@@H]1CC2CC1c1ccccc12 (stereo not given in full) | > 32 | 1000
11 | 11 | > 100 | COc1ccc(C2CNC(=O)N2C)cc1OC1C2CC3CC(C2)CC1C3 (stereo not given) | > 32 | 3200
12 | 0.13 | 3.1 | COc1ccc(C2CNC(=O)N2C)cc1OC1CC2C=CC1C2 (stereo not given) | 0.1 | 100
